From ChEMBL document CHEMBL3861959, “Synthesis and antiproliferative evaluation of novel 2-(4H-1,2,4-triazole-3-ylthio)acetamide derivatives as inducers of apoptosis in cancer cells” (Eur J Med Chem, 2016)
The source made the active and inactive calls. The rule behind the calls is not given here.

Columns and labels:
[1] = Cytotoxicity against human NCI-ADR-RES cells assessed as cell growth at 10^-5 M after 48 hrs by SRB assay relative to control; type: functional; conditions: read-out: Activity
Method in brief: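 NCI single-dose primary screen run under the US NCI protocol. Compounds tested at 10 µM across the 60-cell-line panel, with growth percent reported for each line.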

[2] = (§1) Cytotoxicity against human K562 cells assessed as decrease in cell proliferation after 48 hrs by MTT assay; type: functional, cell-based; conditions: K562, 48 h
Method in brief: (§2)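 MTT viability assay in A549, K562 and PC-3 cells. Media carried 10% FBS, 1% L-glutamine and penicillin/streptomycin, at 37 °C in 5% CO2. Cells seeded and left overnight, then exposed to 5–100 µM compound for 48 h. MTT added to 0.5 mg/ml final for 4 h, medium removed, and SDS buffer added. Data given as mean ± SD, analysed by ANOVA/Tukey.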

[3] = test system: K562; test: as §1; type: functional, cell-based; method in brief: as §2
[4] = Induction of apoptosis in human K562 cells assessed as upregulation of caspase-3 levels using DEVD-pNA substrate after 72 hrs by ELISA; type: functional, cell-based
Method in brief: (§3)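 Supernatant protein measured by Bradford. 200 µg protein incubated with pNA substrate (DEVD-pNA for caspase-3) using a colorimetric kit. Data given as mean ± SD; one-way ANOVA with Tukey test, p < 0.05.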

[5] = test system: K562; test: Induction of apoptosis in human K562 cells assessed as downregulation of Bcl-2 levels after 72 hrs by […]; type: functional, cell-based
[6] = test system: K562; test: Disruption of mitochondrial membrane potential in human K562 cells after 72 hrs by JC1 staining-based assay; type: functional, cell-based
Method in brief: (§4)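 Cells seeded and treated with 10, 20 and 50 µM compound. Cells pelleted at 600 × g, resuspended in JC-1 dye, and incubated at 37 °C in 5% CO2 for 15 min. Green monomers mark disrupted membrane potential; orange aggregates mark intact potential.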

[7] = Cytotoxicity against human PC3 cells assessed as decrease in cell proliferation after 48 hrs by MTT assay; type: functional, cell-based; conditions: PC-3, 48 h; method in brief: as §2
[8] = Induction of apoptosis in human PC3 cells assessed as upregulation of caspase-3 levels using DEVD-pNA substrate by ELISA; type: functional, cell-based; conditions: PC-3; method in brief: as §3
[9] = test system: PC-3; test: Induction of apoptosis in human PC3 cells assessed as downregulation of Bcl-2 levels by […]; type: functional, cell-based
[10] = test system: PC-3; test: Disruption of mitochondrial membrane potential in human PC3 cells at 10 to 50 uM after 72 hrs by JC1 staining-based assay; type: functional, cell-based; method in brief: as §4
[11] = Induction of apoptosis in human A549 cells assessed as upregulation of caspase-3 levels using DEVD-pNA substrate by ELISA; type: functional, cell-based; method in brief: as §3
[12] = Cytotoxicity against human A549 cells assessed as decrease in cell proliferation after 48 hrs by MTT assay; type: functional, cell-based; conditions: A549, 48 h; method in brief: as §2
[13] = test system: A549; test: Disruption of mitochondrial membrane potential in human A549 cells after 72 hrs by JC1 staining-based assay; type: functional, cell-based; method in brief: as §4
[14] = test system: A549; test: Induction of apoptosis in human A549 cells assessed as downregulation of Bcl-2 levels by […]; type: functional, cell-based
[15] = Induction of apoptosis in human A549 cells assessed as upregulation of caspase-8 levels at 50 uM using IETD-pNA substrate by ELISA; type: functional, cell-based

SMILES | growth at 10 µM [1] | IC50 [2] | Activity [3] | Activity [4] | Activity [5] | Activity [6] | IC50 [7] | Activity [8] | Activity [9] | Activity [10] | Activity [11] | IC50 [12] | Activity [13] | Activity [14] | Activity [15]
CC(=O)Nc1ccc(OCc2nnc(SCC(=O)Nc3ccc(Br)cc3)n2Cc2ccccc2)cc1 | 68.2% | 7.71 µM | Dose-dependent effect | Dose-dependent effect | Dose-dependent effect | Dose-dependent effect | – | – | – | – | – | – | – | – | –
Cc1ccc(C(C)C)c(OCc2nnc(SCC(=O)Nc3ccc(S(N)(=O)=O)cc3)n2Cc2ccccc2)c1 | 77.1% | – | – | – | – | – | 5.96 µM | Dose-dependent effect | Dose-dependent effect | Active | – | – | – | – | –
Cc1ccc(C(C)C)c(OCc2nnc(SCC(=O)Nc3ccc(Cl)cc3)n2Cc2ccccc2)c1 | 69.1% | – | – | – | – | – | – | – | – | – | Dose-dependent effect | 7.9 µM | Dose-dependent effect | Dose-dependent effect | Active
